Source: PubChem BioAssay
Compounds with a hit are over-represented: about 2% of the library has one in this group of screens.
HKDC1 inhibitor – HKDC1 (human) hexokinase inhibition. recombinant HKDC1, G6PDH/diaphorase resazurin coupled fluorescence. inhibition, % at 20 µM. actives 0.16% (n = 340,000). AID 493160;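 active = inhibition above about 35% when tested at 20 µM, limit read from the data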
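Material – in-house recombinant HK5 (HKDC1) enzyme · Quantity – HKDC1 at 5 µg/mL · Buffer or medium – pH 8.0 Tris buffer with 10 mM MgCl2 · Reagent – glucose with 1 mM ATP · Dosing – single 20 µM dose · Times – reaction time 90 min, room temperature, protected from light · Technique – resorufin fluorescence at 613 nm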
beta cell repl – induces beta-cell replication in MIN6 cells; MIN6 cells proliferation, ATPlite luminescence, 48 h; cells starved in 0.2% serum; 100% = growth in 10% serum; proliferation, % at 10 µM; actives 0.29% (n = 330,000); AID 2380;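 active = compounds whose signal lies at least 3.5 SD above the mean of all wells on their plate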
IMP-1 inh – blocks Pseudomonas aeruginosa IMP-1 metallo-beta-lactamase. purified IMP-1, nitrocefin hydrolysis, epi-absorbance fluorescence. inhibition, % at 5.6 µM. actives 0.45% (n = 290,000);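 active = inhibition above the mean plus 3 SD of all compounds in the same screening run, cut at about 4.5% in these data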
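Assay system: purified recombinant IMP-1 beta-lactamase. Input: IMP-1 0.2 nM before substrate addition. Buffer or medium: Zinc- and detergent-supplemented HEPES buffer, pH 7.1. Schedule: 25 °C, 15 min preincubation, 25 min reaction. Signal: Epi-absorbance fluorescence, 480 nm excitation, 530 nm emission. Evaluation: percent inhibition from optical density relative to buffer-blank wells.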
ATG4B inhibitor – inhibitors of human ATG4B cysteine protease; Q9Y4P1; ATG4B cleavage of LC3-PLA2, NBD-HPC fluorescence, 1 h; inhibition, % at 8.33 µM; actives 0.51% (n = 340,000); in the data active = inhibition above about 40%
Target sequence (Q9Y4P1 whole entry, looked up): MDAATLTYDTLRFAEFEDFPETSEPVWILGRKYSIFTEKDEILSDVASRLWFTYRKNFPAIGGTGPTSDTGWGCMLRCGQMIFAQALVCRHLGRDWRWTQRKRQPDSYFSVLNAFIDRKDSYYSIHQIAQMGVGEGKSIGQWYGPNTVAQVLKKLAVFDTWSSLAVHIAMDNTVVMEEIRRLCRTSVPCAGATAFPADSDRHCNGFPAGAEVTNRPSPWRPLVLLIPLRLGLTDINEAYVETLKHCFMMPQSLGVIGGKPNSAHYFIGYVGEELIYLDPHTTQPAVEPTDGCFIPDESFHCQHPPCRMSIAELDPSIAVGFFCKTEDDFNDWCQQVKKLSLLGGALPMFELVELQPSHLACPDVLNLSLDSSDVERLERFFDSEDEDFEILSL
VIM-2 inh – blocks Pseudomonas aeruginosa VIM-2 metallo-beta-lactamase. purified VIM-2, nitrocefin hydrolysis, epi-absorbance fluorescence. inhibition, % at 5.6 µM. actives 0.89% (n = 290,000). AID 1527;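 active = inhibition above the mean of all tested compounds plus 3 SD, cutoff set per screening run, cut at about 7.5% in these data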;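 also: red hydrolysis product quenches plate fluorescence so inhibitors raise well fluorescence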
PvdQ inh – P. aeruginosa PvdQ acylase inhibition | purified PvdQ acylase, fluorescence plate reader | inhibition, % at 10 µM | actives 0.063% (n = 340,000); in the data active = inhibition above about 30%, passing the limit was not always enough
HKDC1 act conf – HKDC1 (human) activation, single-dose confirmed | shares compounds with HKDC1 inhibitor | recombinant HKDC1, G6PDH/diaphorase resazurin fluorescence; stronger effect = lower value | inhibition, % at 20 µM | actives 14% (n = 740);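 active = inhibition at or below a set negative limit, negative inhibition meaning the enzyme was activated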
Hits are given with their value; . = inactive; / = no result given.

SMILES | HKDC1 inhibitor | beta cell repl | IMP-1 inh | ATG4B inhibitor | VIM-2 inh | PvdQ inh | HKDC1 act conf
Cc1ccc(NC2c3ncccc3C(=O)N2c2ccccc2C)cc1C (stereo not drawn) | 56.4 | . | . | . | . | . | .
CCc1ccc(-c2cc(C(F)(F)F)n3nc(C(=O)Nc4c(C)nn(Cc5ccc(F)cc5)c4C)cc3n2)s1 | . | . | . | . | . | . | /
COc1ccc(-c2cc(C(=O)NNC(=S)NC(=O)c3c(-c4ccccc4)noc3C)[nH]n2)cc1 | . | . | . | . | . | . | -50
CCOC(=O)Cn1c2ccc(F)cc2c2nc(C)sc21 | . | . | . | . | . | . | -36.6
COc1ccc(OC)c2[nH]c(=O)c(CCNC(=O)c3cc4ccccc4o3)cc12 | 38 | . | . | . | . | . | .
CCC(c1ccccc1)C(CC)c1cc(O)c(O)c(O)c1 (stereo not drawn) | 42 | / | / | . | / | . | .
CCc1cc(=O)oc2c3c(cc(OCC(=O)NCc4ccco4)c12)OC(C)(C)CC3 | . | . | . | . | . | . | /
CCS(=O)(=O)N1Cc2ccccc2CC1C(=O)N(C)Cc1ccc(OC)c(F)c1 (stereo not drawn) | . | . | . | . | . | . | /
O=C(NC(=S)N1CCOCC1)c1cc2ccccc2o1 | . | . | . | . | . | . | /
COc1ccc(Cl)c2c1[nH]c1nc(SCc3cccnc3)nnc12 | . | . | . | . | . | . | /
Oc1ccc2ccccc2c1C=NC1CCCCC1 | 35 | . | . | . | . | . | .
Cc1ccccc1OCCCN1C(=O)C(=O)c2cccc(C)c21 | 37 | . | . | . | . | . | .
COC(=O)CCC(=O)OC1(C)C(=O)C=C2C=C(c3ccsc3)OC=C2C1=O (stereo not drawn) | . | . | / | . | / | . | /
Cc1ccc2c(c1)C1C=CCC1C(C(=O)O)N2 (stereo not drawn) | / | / | . | / | . | / | /
Cn1c2ccccc2c2ccc3c(c21)C(=O)C=CC3=O | 37 | / | / | . | / | . | .
Cc1ccc(SC2=C(Sc3ccc(C)cc3)C(=O)c3ccccc3C2=O)cc1 | 66 | . | . | . | . | . | .
CC1=NOC(=O)/C1=C\c1ccc(-c2cccc(Cl)c2)o1 | 37.8 | . | . | . | . | . | .
Cc1nc2sc3c(NCc4ccco4)ncnc3c2c2c1COC(C)(C)C2 | 35.2 | . | . | . | . | . | .
Cc1onc(-c2ccccc2Cl)c1C(=O)N/N=C(\N)COc1ccc(Cl)cc1 | . | . | . | . | . | . | .
CC(C)(C)c1ccc(C(=O)Nc2nnc(Cc3c[nH]c4ccccc34)s2)cc1 | . | . | . | . | . | . | /
Cc1cc(SCC(=O)c2cccc([N+](=O)[O-])c2)nc(=O)[nH]1 | . | / | . | . | . | . | .
Cc1ccc2[nH]c3c(N4CCN(Cc5ccccc5)CC4)ncnc3c2c1 | . | . | . | . | . | . | /
CCOC(=O)C1CCN(C(=O)Cn2nc(C)n3c(cc4cc(F)ccc43)c2=O)CC1 | . | . | . | . | . | . | /
Cc1cc2cc(CCNC(=O)c3ccc(S(=O)(=O)N4CCOCC4)cc3)c(=O)[nH]c2cc1C | 41.4 | . | . | . | . | . | .
Fc1ccc(CSc2nncn2NCc2ccccc2)cc1 | . | . | . | . | . | . | /
SMILES | HKDC1 inhibitor | beta cell repl | IMP-1 inh | ATG4B inhibitor | VIM-2 inh | PvdQ inh | HKDC1 act conf
Cc1ccc(-n2nnnc2CNC(=O)c2ccc3c(c2)OCO3)cc1C | . | . | . | . | . | . | /
COc1ccc(-n2c(C)cc(C(=O)CCl)c2C)cc1 | 35 | . | . | . | . | . | .
O=C(OCn1ncc(Cl)c(Cl)c1=O)c1ccc(C(F)(F)F)cc1 | 46 | . | . | . | . | . | .
CCOC(=O)c1ccc(NC(=O)CSc2ccc(-c3ccccn3)nn2)cc1 | 37 | . | . | . | . | . | .
O=C(O)/C=C/C(=O)Nc1ccc(OC(F)F)cc1 | . | . | . | . | . | . | /
CC(=NNC(=S)Nc1cccc(C)c1)c1ccccn1 | . | / | / | . | / | . | -60
Cc1ccc(C)c(S(=O)(=O)Nc2ccc(O)c3ccccc23)c1 | 47.8 | . | . | . | . | . | .
CCCCN(CCCC)C(=S)N/N=C/c1c(C)[nH]n(-c2ccccc2)c1=O | . | . | . | . | . | . | -65
COC(=O)Cn1cccc1C(=O)c1ccccc1 | . | . | . | . | . | . | /
COc1ccc(-c2nc(CS(=O)(=O)CC(=O)NCc3ccc(F)cc3)c(C)o2)cc1 | . | . | . | . | . | . | /
COc1cc(/C=C2\SC(=O)N(c3ccc(Cl)cc3)C2=O)cc([N+](=O)[O-])c1O | 44 | / | . | . | . | . | .
N=C1/C(=C\c2coc3ccccc3c2=O)C(=O)N=C2SC(c3ccncc3)=NN12 | 44.9 | . | . | . | . | . | .
Cc1ccc(S(=O)(=O)Nc2ccc(O)c3ccccc23)c(C)c1 | 51.8 | / | . | . | . | . | .
O=C(CSc1nc2nc(-c3cccs3)cc(C(F)(F)F)c2c(=O)[nH]1)Nc1c(F)c(F)c(F)c(F)c1F | . | . | . | . | . | . | /
COC(=O)C(Cc1ccc(O)cc1)NC(=O)C(C)NC(=O)c1ccc(C(C)(C)C)cc1 (stereo not drawn) | . | . | . | . | . | . | /
O=C1NC(=S)S/C1=C\C=C\c1ccc([N+](=O)[O-])o1 | 38 | / | . | . | . | . | .
CCCC1C2CN(C(C)C)CC=C2C(C#N)=C(N)C1(C#N)C#N (stereo not drawn) | . | / | . | . | . | . | /
COc1ccc(OC)c(Nc2nc(N)nc(CSc3nnc(-c4ccncc4)o3)n2)c1 | / | . | . | / | . | / | /
CN(C)c1ccc(Cc2cc3c(O)ccc(O)c3cc(Cc3ccc(N(C)C)cc3)c2=O)cc1 | 60 | / | / | . | / | . | .
O=C1NC(Cc2ccccc2)c2nc3cc(Cl)ccc3c(=O)n2-c2ccccc21 (stereo not drawn) | / | . | / | / | / | / | /
Cc1ccc(S(=O)(=O)N(C(=O)c2ccco2)c2cc3sc(=O)oc3c3ccccc23)cc1 | 36.9 | . | . | . | . | . | .
COC(=O)Cn1c2ccc(F)cc2c2nc(C)sc21 | . | . | . | . | . | . | -90.4
COc1ccccc1NC(=S)NN=C(C)c1ccccn1 | . | / | / | . | / | . | -61
Cn1cnc([N+](=O)[O-])c1Sc1ccc(Br)cc1 | . | . | . | . | . | . | .
CN(C(=O)CC1C(=O)NCCN1Cc1cccc(C(F)(F)F)c1)C1CCOCC1 (stereo not drawn) | . | . | . | . | . | . | /
CCN(CC)CCCN(Cc1cc2cc3c(cc2[nH]c1=O)OCO3)C(=S)Nc1ccc(OC)cc1 | . | . | . | . | . | . | /
O=c1oc2cc(Oc3c([N+](=O)[O-])cc(C(F)(F)F)cc3[N+](=O)[O-])ccc2c2c1CCCC2 | 40 | . | . | . | . | . | .
COc1ccc2c(c1)c(=O)oc1c(C)c(OCc3ccc(C(=O)O)cc3)ccc12 | . | / | . | . | . | . | /
